KCNK9 block – KCNK9 potassium channel inhibitors, primary screen, HEK293 cells, thallium flux. FluxOR thallium flux fluorescence; active compounds read low. B-score at 10 µM. 1.2% of 310,000 active. AID 488922, 2010;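 active = ratio B-score over 3 SD below the library mean, with starting fluorescence within 5 SD of its mean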;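 also: negative B-score means less thallium flux so channel inhibition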
KCNQ1 block – inhibitors of human KCNQ1 channel, primary screen, cell-based, thallium flux, high-throughput; B-score at 10 µM; 1.3% of 310,000 active; Potassium voltage-gated channel subfamily KQT member 1 (Homo sapiens), P51787; CHO-K1 KCNQ1, FluxOR thallium flux fluorescence; active compounds read high;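 active = compounds whose thallium flux B-score, printed positive for inhibition, exceeds three library SD while starting fluorescence stays within three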;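 also: channel opened by potassium depolarization with thallium stimulus after 20 min compound exposure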
KCNK3 inh – human KCNK3 channel inhibitors, primary screen, CHO cells, FluxOR thallium flux, B-score; FluxOR fluorescence; active compounds read low; B-score at 10 µM; 0.84% of 340,000 active;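 active = B-score under library mean minus 4 SD, starting fluorescence ratio at most library mean plus 5 SD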;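 also: more negative B-score means stronger inhibition of thallium flux through KCNK3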
Cl transport mod – KCC2 cotransporter modulators, thallium flux, primary screen, cell-based, HEK293 KCC2, FluoZin-2 fluorescence, MLSMR; Solute carrier family 12 member 5 (Homo sapiens), Q9H2X9; KCC2 cells, thallium flux FluoZin-2 fluorescence; 2.2% of 190,000 active; B-score of Tl+ flux slope (higher = more flux/activation; lower = inhibition) at 10 µM;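 active = thallium flux slope and its plate-corrected score both differing from the plate sample mean at a set confidence after two filtering rounds, in either direction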;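 also: slope of fluorescence scaled to starting intensity during 10 to 20 s after thallium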
hERG protect – hERG rescue from dofetilide block, primary screen, cell-based, CHO-hERG, FluxOR thallium flux, dofetilide IC70; dofetilide IC70 present; Voltage-gated inwardly rectifying potassium channel KCNH2 (Homo sapiens), Q12809; 0.51% of 310,000 active; activation (rescue from dofetilide block), less the hit threshold, % at 10 µM;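 active = activation above the mean of controls blocked by dofetilide plus 5 SD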;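 also: thallium influx through hERG after potassium depolarization seen as dye fluorescence rise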
KCNQ1 act – potentiators or activators of KCNQ1 channel, primary screen, cell-based, thallium flux, high-throughput. Potassium voltage-gated channel subfamily KQT member 1 (Homo sapiens), P51787. CHO-K1 KCNQ1, thallium flux FluxOR fluorescence; active compounds read high. B-score at 10 µM. 0.35% of 310,000 active;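 active = fluorescence ratio B-score, a plate-corrected score, at least three library SD, with initial intensity B-score within 5 SD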
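Material: CHO-K1 cells stably expressing KCNQ1. Medium: assay buffer for compound exposure, DMSO matched across wells. Reagent: K+/Tl+ depolarizing stimulus. Compound dosing: single-concentration screen. Times: 37 °C overnight plating, 90-min dark dye load, 20-min compound pretreatment. Technique: FluxOR Tl+ flux fluorescence.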
KCNQ1 block val – KCNQ1 potassium channel inhibitors, confirmation, cell-based, Tl flux, duplicate. shares compounds with KCNQ1 block. KCNQ1 cell line, FluxOR thallium flux fluorescence. inhibition, % at 10 µM. 93% of 1,600 active;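 active = primary screen active, with duplicate mean exceeding buffer control mean plus 3 SD of buffer wells, cut at about 28% in these data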
CHO KCNQ1 ctr – thallium flux effects in parental CHO cells, counter-screen for KCNQ1 inhibitor project, cell-based, Tl flux. shares compounds with KCNQ1 block. parental CHO-K1, FluxOR thallium flux fluorescence ratio; active compounds read low; zero means no signal rise above baseline. fluorescence ratio (Tl flux) at 10 µM. 21% of 1,600 active;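 active = mean of duplicate thallium-flux fluorescence ratios in parental host cells more than 5 SD below the buffer control mean, cut at about 0.38 in these data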;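 also: ratio is peak minus minimum fluorescence divided by baseline fluorescence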
KCNQ1 ephys val – KCNQ1 channel inhibitors, confirmation, orthogonal assay, cell-based, automated electrophysiology. calls only at 10 µM. shares compounds with KCNQ1 block. KCNQ1-CHO cells, automated patch clamp current. AID 624120, 2012. 20% of 490 active;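 active = KCNQ1 current drop exceeding 3 SD of negative control wells, seen in both duplicate runs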;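 also: steady state current during a 2 s step from -80 to +40 mV; negative values mean current inhibition and positive values mean potentiation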
KCNQ2 spec – KCNQ2 channel inhibition, selectivity assay for KCNQ1 inhibitor project, cell-based. shares compounds with KCNQ1 block. KCNQ2 cells, FluxOR thallium flux fluorescence. inhibition, % at 10 µM. 71% of 1,600 active;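 active = mean percent inhibition of the KCNQ2 thallium signal more than 5 SD above the buffer-only control wells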;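 also: KCNQ2 expressed in CHO cells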
KCNQ1 KCNE1 spec – KCNQ1/KCNE1 channel inhibition, selectivity assay for KCNQ1 inhibitor project, CHO-K1 cells, thallium flux, FluxOR | FluxOR thallium flux fluorescence | shares compounds with KCNQ1 block | inhibition, % at 10 µM | 77% of 1,600 active;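 active = mean percent inhibition of duplicate wells above the buffer-only control mean plus 3 SD of those controls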
Target sequence (P51787 whole entry, looked up): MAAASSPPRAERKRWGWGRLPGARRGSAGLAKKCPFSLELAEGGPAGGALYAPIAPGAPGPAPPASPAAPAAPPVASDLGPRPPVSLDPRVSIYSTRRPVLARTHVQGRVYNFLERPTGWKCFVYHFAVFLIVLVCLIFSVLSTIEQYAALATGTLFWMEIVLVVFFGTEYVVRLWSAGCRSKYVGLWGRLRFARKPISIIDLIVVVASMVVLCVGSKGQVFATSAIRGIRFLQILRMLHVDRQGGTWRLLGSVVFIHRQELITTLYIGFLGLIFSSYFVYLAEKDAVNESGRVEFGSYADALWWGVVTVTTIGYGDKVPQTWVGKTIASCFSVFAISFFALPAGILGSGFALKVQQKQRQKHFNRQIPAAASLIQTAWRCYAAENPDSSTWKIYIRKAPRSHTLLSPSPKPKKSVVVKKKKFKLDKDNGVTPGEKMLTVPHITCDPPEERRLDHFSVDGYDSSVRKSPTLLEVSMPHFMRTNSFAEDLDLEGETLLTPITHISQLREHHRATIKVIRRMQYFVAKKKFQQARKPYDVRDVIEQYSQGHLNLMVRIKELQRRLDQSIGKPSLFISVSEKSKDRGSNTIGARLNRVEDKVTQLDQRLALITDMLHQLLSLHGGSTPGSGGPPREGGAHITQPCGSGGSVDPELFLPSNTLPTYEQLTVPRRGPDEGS
KCNK9 inh conf – KCNK9 potassium channel inhibitors, confirmation, HEK293 cells, thallium flux, duplicate; shares compounds with KCNK9 block; FluxOR thallium flux fluorescence; inhibition, % at 10 µM; 43% of 4,900 active;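 active = thallium signal inhibited by more than 5 SD of the compound-free buffer control wells, on both duplicate plates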
Kir21 sel – mouse Kir2.1 channel inhibition, confirmation, selectivity assay for KCNK9 modulator project, cell-based, HEK293, thallium flux; shares compounds with KCNK9 block; Kir2.1 cells, FluxOR thallium flux fluorescence; inhibition, % at 10 µM; 4% of 4,900 active; AID 492993, 2010;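 active = thallium signal drop more than 5 SD beyond the mean of the no-compound control wells, seen in both duplicate plates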;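 also: signal is fluorescence rise after thallium addition divided by baseline fluorescence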
HEK293 Tl ctr – thallium flux in non-induced HEK293 cells, confirmation, counter-screen for KCNK9 inhibitor project, cell-based, second counter screen, non-induced KCNK9-HEK293 | inhibition, % at 10 µM | 40% of 4,900 active | shares compounds with KCNK9 block | AID 492997, 2010 | FluxOR thallium flux;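 active = thallium signal drop beyond 5 SD of the untreated control mean, on both duplicate plates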
KCNK3 inh conf – retest of human KCNK3 channel inhibitors, confirmation, CHO cells, FluxOR thallium flux, triplicate. shares compounds with KCNK3 inh. FluxOR fluorescence; 0% buffer, 100% carvedilol maximal block. ratio percent of control, % at 10 µM. 99% of 2,400 active. AID 651638, 2012;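 active = ratio percent of control, averaged over triplicates, above buffer control mean plus 5 SD, cut at about 64% in these data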;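 also: ratio is the fluorescence rise from min to max over baseline after thallium stimulus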
KCNK3 uninduced – thallium flux inhibition in non-induced cells, primary screen, counter-screen for KCNK3 inhibitor project, cell-based, non-induced KCNK3 line, FluxOR thallium, triplicate; 40% of 2,400 active; thallium flux ratio (lower = more inhibition) at 10 µM; non-induced KCNK3 parental cells; active compounds read low; shares compounds with KCNK3 inh; AID 651747, 2012;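 active = thallium flux ratio, averaged over three wells, more than 5 SD below the buffer control mean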;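 also: host cells are CHO cells without KCNK3 induction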
Numbers stand for hits; - = inactive; . = not tested or not shown; + = active, no number. Rows were chosen to be rich in hits. Some 4.1% of all compounds tested hit in one or more screens of this group.

SMILES	KCNK9 block	KCNQ1 block	KCNK3 inh	Cl transport mod	hERG protect	KCNQ1 act	KCNQ1 block val	CHO KCNQ1 ctr	KCNQ2 spec	KCNQ1 KCNE1 spec	KCNK3 inh conf	KCNK3 uninduced	others
CC(C)(C)OC(=O)C[C@H]1C/C=C\C[C@@H](CC(=O)N[C@@H](CO)Cc2ccccc2)C(=O)NC[C@H](c2ccccc2)OC1=O	.	.	-	.	.	.	.	.	.	.	.	.
Cc1ccc(O)c(C(=O)CC(=O)c2ccc(C(C)(C)C)cc2)c1	-	-	-	.	-	-	.	.	.	.	.	.	KCNK9 inh conf=-;Kir21 sel=-;HEK293 Tl ctr=-
COc1cccc(CN2CCN(Cc3ccccc3C(F)(F)F)CC2)c1	-	-	-	.	-	-	.	.	.	.	.	.	KCNK9 inh conf=-;Kir21 sel=-;HEK293 Tl ctr=-
O=C(OCC(=O)N1CCc2ccccc21)c1cccc(S(=O)(=O)N2CCCc3ccccc32)c1	-	-	-	-	-	-	.	.	.	.	.	.	KCNK9 inh conf=-;Kir21 sel=-;HEK293 Tl ctr=-
Cc1ccccc1OCC(O)Cn1c(=N)n(Cc2ccccc2)c2ccccc21 (configuration not stated)	-	12	-12.3	-	-	-	130.0	-	99.0%	-	124.7	-	KCNQ1 ephys val=-
Cc1cc(C(=O)Nn2c(C3CCCCC3)nc3ccccc3c2=O)ccc1[N+](=O)[O-]	-	-	-	-	-	-	.	.	.	.	.	.
COc1ccc(C(=O)NCc2nnc(SCC(=O)c3ccc(F)cc3)n2C)cc1OC	-	-	-	.	-	-	.	.	.	.	.	.
COc1ccccc1C(=O)Nc1nnc(S(=O)(=O)N(C)Cc2ccccc2)s1	-	17	-12.4	.	-	-	140.0	0.373	121.7%	+	114.7	0.105
CCOCCCNC(=S)N1CCCN(c2nc3cc(C)ccc3cc2C#N)CC1	-	-	-	-	-	-	.	.	.	.	.	.	KCNK9 inh conf=-;Kir21 sel=-;HEK293 Tl ctr=-
O=C(c1cc(Cl)ccc1F)N1CCCC(Nc2ccc3c(c2)OCCO3)C1 (configuration not stated)	-	-	-	.	-	-	.	.	.	.	.	.	KCNK9 inh conf=-;Kir21 sel=-;HEK293 Tl ctr=-
CCC(C(=O)Nc1cccc(C(F)(F)F)c1)c1ccccc1 (configuration not stated)	-10	11	-9.4	.	-	-	104	-	72%	116%	128	0.13	KCNQ1 ephys val=+;KCNK9 inh conf=64%;Kir21 sel=-;HEK293 Tl ctr=44%
Cc1ccc2c(CN(C)Cc3ccc(OC(F)F)cc3)cc(=O)oc2c1C	-	11	-10	.	-	-	128	-	101%	135%	126	0.15	KCNQ1 ephys val=-
Cc1nc(N2CCN(c3ccccn3)CC2)c2c(C)c(C(=O)Nc3ccc(Cl)cc3)sc2n1	-	12	-12.2	.	-	-	103.5	-	107.0%	177.5%	134.3	0.122	KCNQ1 ephys val=-
O=C1NC(=Nc2ccccc2Cl)S/C1=C\c1cc([N+](=O)[O-])ccc1O	-	23	-13.6	.	-	-	197.0	0.17	166.0%	+	169.0	0.033
O=C(c1ccccc1)c1nc2ccccc2n(CCCn2c(=O)c(C(=O)c3ccccc3)nc3ccccc32)c1=O	-	-	-	-	-	-	.	.	.	.	.	.	KCNK9 inh conf=-;Kir21 sel=-;HEK293 Tl ctr=-
CC(=O)c1cccc(CN2CCCCC2C(=O)Nc2ccc(Oc3ccccc3)nc2)c1 (configuration not stated)	-	-	-	.	-	-	.	.	.	.	.	.
O=C(CSc1nnnn1-c1ccccc1F)Nc1nc2ccccc2s1	-	-	-	-	-	-	.	.	.	.	.	.
CC(C)(CN1CCN(C(c2ccccc2)c2ccccc2)CC1)NS(=O)(=O)c1ccccc1	-9.6	6	-	-	-	-	106.0	-	-	116.0%	103.0	0.155	KCNQ1 ephys val=-;KCNK9 inh conf=40.5%;Kir21 sel=-;HEK293 Tl ctr=47.0%
CC1CC(NC(=O)c2cc3c(=O)n4ccccc4nc3n2C)CC(C)(C)C1 (configuration not stated)	-	6	-9.23	.	-	-	38.5	-	101.0%	-	95.7	-
CC1C(=O)N(Cc2ccccc2F)c2ccccc2N1C(=O)c1c(F)cccc1F (configuration not stated)	-7.7	15	-9	.	-	-	58	-	78%	50%	87	-
CC1CCC2(CC1)NC(=O)N(NC(=O)CCc1c[nH]c3ccccc13)C2=O (configuration not stated)	.	.	-	.	.	.	.	.	.	.	.	.
O=C(Cc1cccs1)NCCSc1c(-c2ccc(Cl)cc2)[nH]c2ccccc12	-13.8	19	-14.4	-	-	-	134.0	0.345	124.0%	186.0%	132.0	0.146	KCNK9 inh conf=53.5%;Kir21 sel=-;HEK293 Tl ctr=32.0%

Compound activity: PubChem BioAssay, several laboratories
